Measurements published in ChEMBL document CHEMBL1140467, “Small molecule ago-allosteric modulators of the human glucagon-like peptide-1 (hGLP-1) receptor” (Bioorg Med Chem Lett, 2007).
Activity calls are given as the source filed them. The rule behind the calls is not given here.

Tests used:
[1] = molecular target: T1, Glucagon-like peptide 1 receptor (Homo sapiens, UniProt P43220); experiment: Agonist activity at human GLP1 assessed as stimulation of cAMP; assay type: functional
Outline: (§1)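 cAMP production was measured in a membrane-based assay at the human GLP-1 receptor. Potency is reported as EC50 and efficacy as Emax (%).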

[2] = molecular target: T1, Glucagon-like peptide 1 receptor; experiment: Agonist activity at human GLP1 assessed as stimulation of cAMP relative to cAMP; assay type: functional; outline: as §1
[3] = molecular target: T1, Glucagon-like peptide 1 receptor; experiment: Effect on augmentation of [125]GLP1 binding to human GLP1; details: read-out: IC50 (the source's name)
Outline: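 Test agents were incubated with human GLP-1 receptor and GLP-1, and the rise in GLP-1 binding was followed across agent concentrations. IC50 is the agent concentration giving 50% of its maximal augmentation of GLP-1 binding.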

Mus musculus = organism: Mus musculus; experiment: Effect on release of insulin in mouse islets; assay type: functional
Pancreas = experiment: Effect on release of insulin in perfused rat pancreas; assay type: functional, tissue-based

T1 sequence (P43220 whole entry): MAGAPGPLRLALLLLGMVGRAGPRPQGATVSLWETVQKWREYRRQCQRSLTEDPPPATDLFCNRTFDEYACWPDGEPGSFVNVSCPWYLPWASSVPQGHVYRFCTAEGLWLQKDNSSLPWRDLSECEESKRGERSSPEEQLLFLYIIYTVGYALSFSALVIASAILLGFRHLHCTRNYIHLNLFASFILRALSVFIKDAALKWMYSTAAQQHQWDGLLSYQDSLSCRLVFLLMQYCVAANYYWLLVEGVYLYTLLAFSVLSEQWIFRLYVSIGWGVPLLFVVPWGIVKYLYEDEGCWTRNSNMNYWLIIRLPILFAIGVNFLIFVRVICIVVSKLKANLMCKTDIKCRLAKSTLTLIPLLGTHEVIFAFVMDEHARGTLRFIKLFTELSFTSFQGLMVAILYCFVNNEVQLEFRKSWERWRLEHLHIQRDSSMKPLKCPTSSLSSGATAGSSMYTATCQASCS

Row | Structure (SMILES) | EC50 [1] | Emax [2] | EC50 [3] | further results
1 | CC(C)C(=O)c1nc2cc(Cl)c(Cl)cc2nc1C(C)C |  | < 2% | > 10000 nM | 
2 | CC(C)c1nc2cc(Cl)c(Cl)cc2nc1[S+](C)[O-] (stereo unspecified) | 30000 nM | 29% | 1100 nM | 
3 | CCCc1nc2cc(C)c(C)cc2nc1S(C)(=O)=O |  | < 2% |  | 
4 | CCCc1nc2cc(OC)c(OC)cc2nc1S(C)(=O)=O |  | < 2% |  | 
5 | Nc1nc2cc(Cl)c(Cl)cc2nc1C(F)(F)F |  | < 2% |  | 
6 | Cc1nnc([S+]([O-])c2nc3cc(Cl)c(Cl)cc3nc2C(C)C)s1 (stereo unspecified) | 5100 nM | 19% |  | 
7 | CC(C)Nc1nc2cc(Cl)c([N+](=O)[O-])c(C(F)(F)F)c2nc1S(C)(=O)=O | 5000 nM | 31% |  | 
8 | CCC(C)Nc1nc2cc(Cl)c([N+](=O)[O-])cc2nc1S(C)(=O)=O (stereo unspecified) | 4300 nM | 44% |  | 
9 | O=S1(=O)CCCc2nc3cc(Cl)c(Cl)cc3nc21 |  |  |  | Activity [1]: inactive
10 | COC(=O)CCNS(=O)(=O)c1ccc(CS(=O)(=O)c2nc3cc(Cl)c(Cl)cc3nc2C(C)C)cc1 | 4900 nM | 65% |  | 
11 | CC(C)c1nc2cc(Cl)c(Cl)cc2nc1O |  | < 2% |  | 
12 | CC(C)Nc1nc2c([N+](=O)[O-])c(Cl)c(Cl)cc2nc1S(C)(=O)=O | 1500 nM | 38% |  | 
13 | CC(C)(C)Nc1nc2c(Cl)cc(C(F)(F)F)cc2nc1S(C)(=O)=O | 2200 nM | 42% |  | 
14 | CC(C)n1c(S(C)(=O)=O)nc2cc(Cl)c(Cl)cc21 |  |  |  | Activity [1]: inactive
15 | N#Cc1nc2cc(Cl)c(Cl)cc2nc1C(F)(F)F |  | < 2% |  | 
16 | CC(C)c1nc2cc(Cl)c(Cl)cc2nc1S(=O)(=O)Cc1ccc(S(C)(=O)=O)cc1 | 1200 nM | 63% | 459 nM | 
17 | CC(C)c1nc2cc(Cl)c(Cl)cc2nc1S(=O)(=O)Cc1ccc(S(=O)(=O)CC2CC2)cc1 | 3300 nM | 64% |  | 
18 | CCOP(=O)(OCC)c1nc2cc(Cl)c(Cl)cc2nc1C(F)(F)F |  | < 2% |  | 
19 | COC(=O)c1cc2cc(Cl)c(Cl)cc2nc1S(C)(=O)=O |  |  |  | Activity [1]: inactive
20 | CCN(CC)C(=O)c1nc2cc(Cl)c(Cl)cc2nc1C(C)C |  | < 2% | > 10000 nM | 
21 | CCOC(=O)c1nc2cc(Cl)c(Cl)cc2nc1C(F)(F)F |  | < 2% |  | 

Now from value to compound, other results behind:

Row | EC50 [1] | Emax [2] | EC50 [3] | Structure (SMILES) | further results
22 | 2600 nM | 40% | 91 nM | CS(=O)(=O)c1nc2cc(Cl)c(Cl)cc2nc1C(F)(F)F | 
23 | 175 nM | 94% |  | CCC(C)Nc1nc2cc(Cl)c(Cl)cc2nc1S(C)(=O)=O (stereo unspecified) | 
24 | 1400 nM | 43% |  | CS(=O)(=O)c1nc2cc(Cl)c(Cl)cc2nc1NC1CCS(=O)(=O)C1 (stereo unspecified) | 
25 | 1000 nM | 47% |  | Cc1nnc(S(=O)(=O)c2nc3cc(Cl)c(Cl)cc3nc2C(C)C)s1 | 
26 | 2200 nM | 72% |  | CS(=O)(=O)c1nc2cc(Cl)c(Cl)cc2nc1N1CCCC1 | 
27 |  | 46% |  | CC(C)Sc1nc2cc(Cl)c(Cl)cc2nc1S(C)(=O)=O | 
28 | 725 nM | 46% | 109 nM | CCNc1nc2cc(Cl)c(Cl)cc2nc1S(C)(=O)=O | 
29 | 214 nM | 82% | 107 nM | CC(C)Nc1nc2cc(Cl)c(Cl)cc2nc1S(C)(=O)=O | 
30 | 5000 nM | 35% | 253 nM | CC(C)c1nc2cc(Cl)c(Cl)cc2nc1S(C)(=O)=O | 
31 | 2600 nM | 52% |  | CON(C)c1nc2cc(Cl)c(Cl)cc2nc1S(C)(=O)=O | 
32 | 2200 nM | 47% | 530 nM | CN(C)c1nc2cc(Cl)c(Cl)cc2nc1S(C)(=O)=O | 
33 | 6300 nM | 24% |  | CS(=O)(=O)c1nc2cc(Cl)c(Cl)cc2nc1N | 
34 | 155 nM | 85% |  | CC(C)(C)Nc1nc2cc(Cl)c(Cl)cc2nc1S(C)(=O)=O | Activity (Mus musculus): Active; Activity (Pancreas): Active
35 | 14000 nM | 32% |  | CC(=O)NNc1nc2cc(Cl)c(Cl)cc2nc1S(C)(=O)=O | 
36 | 433 nM | 69% |  | CS(=O)(=O)c1nc2cc(Cl)c(Cl)cc2nc1NC1CCCc2ccccc21 (stereo unspecified) | 
37 | 3000 nM | 71% | 551 nM | CC(C)c1nc2cc(Cl)c(Cl)cc2nc1S(=O)(=O)CCC1OCCO1 | 
38 | > 10000 nM | 24% | 3100 nM | CCOC(=O)c1nc2cc(Cl)c(Cl)cc2nc1S(C)(=O)=O | 
39 | 1200 nM | 68% | 404 nM | CCCc1nc2cc(Cl)c(Cl)cc2nc1S(C)(=O)=O | 
40 | 14000 nM | 38% |  | CS(=O)(=O)c1nc2cc(Cl)c(Cl)cc2nc1N1CCC(=O)N1 | 
41 | 1800 nM | 75% | 460 nM | CC(C)N(C)c1nc2cc(Cl)c(Cl)cc2nc1S(C)(=O)=O | 
42 | 7100 nM | 22% |  | CC(=O)NCCNc1nc2cc(Cl)c(Cl)cc2nc1S(C)(=O)=O | 
